Source: ChEMBL document CHEMBL4622950, “The synthesis and antituberculosis activity of 5-alkynyl uracil derivatives” (Bioorg Med Chem Lett, 2020)
Converted amounts (≈) assume the structure as drawn.

Columns and labels:
[1] = test system: Mycobacterium tuberculosis; experiment: Antitubercular activity against Mycobacterium bovis BCG assessed as bacterial growth inhibition at 50 to 100 ug/ml by MABA relative to control; assay type: functional, variant bovis BCG
[2] = test system: Mycobacterium tuberculosis; experiment: Antitubercular activity against Mycobacterium bovis BCG assessed as bacterial growth inhibition by alamar blue staining based assay; assay type: functional; settings: variant bovis BCG
Outline: (§1)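 Whole-cell growth inhibition of Mycobacterium bovis and M. tuberculosis H37Ra, read quantitatively by Microplate Alamar Blue Assay (alamar blue reagent). Compounds were tested across 1 to 100 µg/ml. Activity was expressed as MIC50 (µg/ml) from this concentration series.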

[3] = test system: Mycobacterium tuberculosis; experiment: Antitubercular activity against Mycobacterium bovis BCG assessed as bacterial growth inhibition at 10 ug/ml by MABA relative to control; assay type: functional; settings: variant bovis BCG, read-out: GI
[4] = test system: Mycobacterium tuberculosis; experiment: Antitubercular activity against Mycobacterium bovis BCG assessed as bacterial growth inhibition at 100 ug/ml by MABA relative to control; assay type: functional; settings: variant bovis BCG, read-out: GI
[5] = test system: Mycobacterium tuberculosis; experiment: Antitubercular activity against Mycobacterium bovis BCG assessed as bacterial growth inhibition at 10 to 50 ug/ml by MABA relative to control; assay type: functional, variant bovis BCG
[6] = test system: Mycobacterium tuberculosis; experiment: Antitubercular activity against Mycobacterium bovis BCG assessed as bacterial growth inhibition at 1 to 5 ug/ml by MABA relative to control; assay type: functional, variant bovis BCG
[7] = test system: Mycobacterium tuberculosis; experiment: Antitubercular activity against Mycobacterium bovis BCG assessed as bacterial growth inhibition by MABA relative to control; assay type: functional, variant bovis BCG; outline: as §1
[8] = test system: Mycobacterium tuberculosis; experiment: Antitubercular activity against Mycobacterium bovis BCG assessed as bacterial growth inhibition at 50 ug/ml by MABA relative to control; assay type: functional; settings: variant bovis BCG, read-out: GI
[9] = test system: Mycobacterium tuberculosis; experiment: Antitubercular activity against Mycobacterium bovis BCG assessed as bacterial growth inhibition at 25 ug/ml by MABA relative to control; assay type: functional; settings: variant bovis BCG, read-out: GI
[10] = test system: Mycobacterium tuberculosis; experiment: Antitubercular activity against Mycobacterium bovis BCG assessed as bacterial growth inhibition at 5 ug/ml by MABA relative to control; assay type: functional; settings: variant bovis BCG, read-out: GI
[11] = test system: Mycobacterium tuberculosis; experiment: Antitubercular activity against Mycobacterium bovis BCG assessed as bacterial growth inhibition at 1 ug/ml by MABA relative to control; assay type: functional; settings: variant bovis BCG, read-out: GI

Structure (SMILES)	MIC50 [2] [µg/mL]	inhibition of growth at 10 µg/mL [3] [%]	inhibition of growth at 100 µg/mL [4] [%]	growth inhibition (GI) [6] [%]	also measured
O=c1[nH]cc(C#Cc2ccccc2)c(=O)[nH]1	17.4 (≈ 82 µM)	40	–	–	growth inhibition (GI) [1]: 90%
O=c1[nH]cc(C#CC2CCCCC2)c(=O)[nH]1	2.5 (≈ 11.5 µM)	–	90	50	growth inhibition (GI) [5]: 75%
CCCCCCC#Cc1c[nH]c(=O)[nH]c1=O	–	–	–	–	growth inhibition (GI) [7]: 0%
O=c1[nH]c(=O)n([C@@H]2O[C@H](CO)[C@@H](O)[C@H]2O)cc1C#CC1CC1	2.4 (≈ 7.78 µM)	–	90	50	–
CCCCCCC#Cc1cn([C@@H]2O[C@H](CO)[C@@H](O)[C@H]2O)c(=O)[nH]c1=O	< 50	0	60	–	inhibition of growth at 50 µg/mL [8]: 0%
CC#Cc1c[nH]c(=O)[nH]c1=O	–	–	–	–	growth inhibition (GI) [7]: 0%
CCC#Cc1c[nH]c(=O)[nH]c1=O	–	–	–	–	growth inhibition (GI) [7]: 0%
O=c1[nH]c(=O)n([C@@H]2O[C@H](CO)[C@@H](O)[C@H]2O)cc1C#CC(O)c1ccccc1 (stereo partly drawn)	1.4 (≈ 3.74 µM)	–	–	100	–
CCCCC#Cc1c[nH]c(=O)[nH]c1=O	–	–	–	–	growth inhibition (GI) [7]: 0%
O=c1[nH]cc(C#CC2CC2)c(=O)[nH]1	7.8 (≈ 44.3 µM)	–	80	–	growth inhibition (GI) [5]: 60%
O=c1[nH]c(=O)n([C@@H]2O[C@H](CO)[C@@H](O)[C@H]2O)cc1C#Cc1ccccc1	2.7 (≈ 7.84 µM)	75	–	50	growth inhibition (GI) [1]: 90%
CCCCC#Cc1cn([C@@H]2O[C@H](CO)[C@@H](O)[C@H]2O)c(=O)[nH]c1=O	50 (≈ 154 µM)	0	50	–	inhibition of growth at 50 µg/mL [8]: 0%
C[Si](C)(C)C#Cc1c[nH]c(=O)[nH]c1=O	100 (≈ 480 µM)	–	50	–	–
O=c1[nH]cc(C#CC(O)c2ccccc2)c(=O)[nH]1 (stereo not drawn)	3.1 (≈ 12.8 µM)	80	–	50	growth inhibition (GI) [1]: 90%
O=c1[nH]c(=O)n([C@@H]2O[C@H](CO)[C@@H](O)[C@H]2O)cc1C#CC1CCCCC1	19.2 (≈ 54.8 µM)	–	90	10	inhibition of growth at 25 µg/mL [9]: 60%
N[C@@H]1CONC1=O [CYCLOSERINE]	5.1 (≈ 50 µM)	71	–	–	inhibition of growth at 5 µg/mL [10]: 50%
NNC(=O)c1ccncc1 [ISONIAZID]	0.9 (≈ 6.56 µM)	–	–	–	inhibition of growth at 1 µg/mL [11]: 100%
CO[C@H]1/C=C/O[C@@]2(C)Oc3c(C)c(O)c4c(O)c(c(/C=N/N5CCN(C)CC5)c(O)c4c3C2=O)NC(=O)/C(C)=C\C=C\[C@H](C)[C@H](O)[C@@H](C)[C@@H](O)[C@@H](C)[C@H](OC(C)=O)[C@@H]1C [RIFAMPIN]	0.8 (≈ 0.972 µM)	–	–	–	inhibition of growth at 1 µg/mL [11]: 100%
